Shown are actives, neighbours in structure and some others; about 2.4% of the full set was active somewhere.
TbMetRS inhib – Trypanosoma brucei MetRS inhibition; purified T. brucei MetRS, ATP depletion, Kinase-Glo luminescence; inhibition, % at 11.9 µM; 360,000 tested, 0.4% active; AID 624268;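 active means inhibition above a per-plate cutoff of the control wells' mean inhibition plus 3 SD, cut at about 5.5% in these data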
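assay system = parasite MetRS enzyme | timing = 15 min preincubation, 2 h reaction, all 25 °C | evaluation = percent inhibition relative to median high and low control wells | medium = HEPES buffer containing pyrophosphatase, BSA, spermine, DTT | compound = single dose, 11.9 µM final nominal, 0.9% final DMSO | detection = Kinase-Glo luminescence, ATP depletion format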
aDG glyco up – increases alpha dystroglycan glycosylation; Pro5-aDG cells, alpha-DG glycosylation AlphaScreen (IIH6); 0% Pro5, 100% B10-LARGE cell signal; activation, % at 10 µM; 360,000 tested, 0.22% active; AID 624168;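 active means activation of at least 8% versus controls, or a plate z-score of at least 8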;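 further: Pro5 are CHO cells carrying HIG-tagged alpha-DG that lacks glycosylation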
MC4R antagonist – human MC4R antagonism in cAMP assay; P32245; MC4R-expressing cells, MTII-stimulated cAMP, LANCE TR-FRET; inhibition, % at 6.5 µM; 360,000 tested, 0.48% active; AID 540295;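 active means inhibition above its plate's cutoff, the mean of tested wells on that plate plus 3 SD, cut at about 29% in these data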
Target sequence (P32245 whole entry, looked up): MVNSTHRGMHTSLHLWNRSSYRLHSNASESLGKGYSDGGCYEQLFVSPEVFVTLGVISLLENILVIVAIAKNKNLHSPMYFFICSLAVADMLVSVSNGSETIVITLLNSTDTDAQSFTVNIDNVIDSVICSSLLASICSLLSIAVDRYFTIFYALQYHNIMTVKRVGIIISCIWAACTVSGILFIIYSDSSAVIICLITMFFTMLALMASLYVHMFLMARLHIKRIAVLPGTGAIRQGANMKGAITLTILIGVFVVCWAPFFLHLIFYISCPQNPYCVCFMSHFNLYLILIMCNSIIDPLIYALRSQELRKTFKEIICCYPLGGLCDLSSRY
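Material: U2OS-MC4R stable cell line | Reagent: Melanotan II challenge after compound preincubation | Doses: One concentration, 6.5 µM nominal | Incubation: 30-min compound preincubation, 1-h Melanotan II challenge, 1-h detection, room temperature | Signal: TR-FRET cAMP assay | Replicates: One well per compound, no replicates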
TAG inh – triacylglycerol accumulation inhibition; 230,000 tested, 0.66% active; AID 651582; inhibition, % at 12.5 µM; H9c2 cells, Nile Red lipid (TAG) fluorescence; cells loaded with 200 µM oleic acid;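 active means pattern-corrected inhibition of lipid staining of at least 50% with the nuclear-stain viability signal not falling by more than 50%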
NTR1 ag – activates human neurotensin receptor 1 | P30989 | activation, % at 20 µM | 330,000 tested, 0.17% active | NTR1-U2OS beta-arrestin-GFP spot imaging, agonist mode;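 active means activation at or above 40% of the spot to cytoplasm intensity ratio, with at least 20 cells analyzed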
Target sequence (P30989 whole entry, looked up): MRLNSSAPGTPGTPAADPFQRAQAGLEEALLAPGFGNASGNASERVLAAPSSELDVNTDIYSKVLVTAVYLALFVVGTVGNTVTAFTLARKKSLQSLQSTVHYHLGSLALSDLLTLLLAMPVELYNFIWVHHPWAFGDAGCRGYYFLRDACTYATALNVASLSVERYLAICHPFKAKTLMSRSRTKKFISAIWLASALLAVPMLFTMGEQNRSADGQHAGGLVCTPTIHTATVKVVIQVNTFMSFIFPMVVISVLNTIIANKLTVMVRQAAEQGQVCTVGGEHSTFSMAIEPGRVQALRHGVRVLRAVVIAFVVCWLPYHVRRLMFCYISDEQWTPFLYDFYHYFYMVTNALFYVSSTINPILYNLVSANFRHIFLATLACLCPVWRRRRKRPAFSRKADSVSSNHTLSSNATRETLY
MC4R barr agon – agonists of human melanocortin 4 receptor (MC4R) beta-arrestin | U2OS MC4R beta-arrestin complementation, luminescence; percent of melanotan II response, DMSO zero | P32245 | 360,000 tested, 0.98% active | activation, % at 8.9 µM | AID 540308;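 active means activation above a per-plate cutoff, the mean activation of sample wells on that plate plus 3 SD, cut at about 8% in these data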
Of the large screens only hits and unclear results are named; the others gave an inactive call.

CC[n+]1c(C)sc2c(C)cc(C)cc21	none
COc1cccc(NC(=O)CSc2nnc(Cc3ccc(C)cc3)c(=O)n2N)c1	none
CCOc1cc2[nH]c(=S)n(CCc3ccc(OC)c(OC)c3)c(=O)c2cc1OCC	none (no result: TAG inh)
COC(=O)C[C@@H]1C=C[C@@H](NC(=O)CN(C)C)[C@@H](CO)O1	none (no result: MC4R antagonist, TAG inh, NTR1 ag, MC4R barr agon)
CC1(Cc2ccc(C(F)(F)F)nc2)C(=O)Nc2cc(-c3ccccc3Cl)ccc21 (centres undefined)	none (no result: NTR1 ag)
COc1ccc(C(=O)Nc2ccc(Nc3ccccc3)cc2)cc1Br	MC4R barr agon 9.4
COc1ccc(C=O)cc1COc1ccc(Cl)cc1[N+](=O)[O-]	MC4R barr agon 9.9 (no result: TAG inh)
COc1cccc(-c2sc3ccc(OC)cc3c2-c2ccc(OCCN3CCCC3)cc2)c1	MC4R barr agon 27.3
CC(C)C[C@@H](CN)NC(=O)c1nc[nH]c1C(=O)N[C@@H](Cc1c[nH]c2ccccc12)C(=O)CNC[C@H](C)NC(=O)c1nc[nH]c1C(=O)N[C@@H](CC(=O)O)C(=O)O	none (no result: NTR1 ag)
Cc1ccc(NC(=S)NC2CCCCC2)cc1S(=O)(=O)N(C)C	none
CCC[n+]1c(C)sc2c3c(ccc21)CCCC3	aDG glyco up 6.9
CC(C)n1nnnc1C1c2ccccc2C(=O)N1Cc1cccnc1 (centres undefined)	none (no result: MC4R antagonist, TAG inh, NTR1 ag, MC4R barr agon)
FC(F)(F)c1nc(NCc2ccccc2)c2nnn(Cc3ccccc3)c2n1	MC4R barr agon 8.4 (no result: TAG inh)
CC1CC(Nc2ccccc2)c2ccccc2N1C(=O)c1ccco1 (centres undefined)	none
N/C(=N\OC(=O)c1ccc([N+](=O)[O-])cc1)c1cccnc1	none
NC(=O)C1(N2CCCCC2)CCN(C(=S)Nc2cc(F)cc(F)c2)CC1	none
COCCCn1cc(CN2CC(N3CCN(C4CCN(C)CC4)CC3)CS2(=O)=O)nn1 (centres undefined)	none (no result: MC4R antagonist, TAG inh, NTR1 ag, MC4R barr agon)
CC(C)(C)c1ccc(C(=S)N2CCN(c3ccccc3)CC2)cc1	MC4R barr agon 9.0
O=C1NC(Cc2ccc(O)cc2)c2nc3cc(F)c(F)cc3c(=O)n2-c2cc3ccccc3cc21 (centres undefined)	none (no result: NTR1 ag)
CC(C)(C)c1ccc(OCc2ccc(C(=O)N/N=C/c3ccc([N+](=O)[O-])cc3)o2)cc1	MC4R barr agon 9.1
O=C(NCC1OCCc2ccccc21)c1ccc(NC(=O)c2cccc(Br)c2)cc1 (centres undefined)	MC4R barr agon 9.5 (no result: TAG inh)
Fc1ccc(-c2nc3c(-c4ccc(Cl)cc4)cnn3cc2CCN2CCOCC2)cc1	MC4R barr agon 8.8
Cc1ccc(NCCN(C)C)c2c(=O)c3cc(O)ccc3sc12	TAG inh 63.3 (no result: NTR1 ag)
COC(=O)C[C@H]1CC[C@@H](NS(=O)(=O)c2ccccc2)[C@@H](CO)O1	none (no result: MC4R antagonist, TAG inh, NTR1 ag, MC4R barr agon)
OCCNc1ncnc2c1ncn2[C@H]1CN(Cc2ccncc2)C[C@@H](CO)O1	none (no result: NTR1 ag)
Cc1ccc(CONS(=O)(=O)c2cc(C)ccc2C)cc1	MC4R barr agon 8.2
CN(Cc1ccc(Cl)cc1)C(CCc1ccccc1)C(=O)NC1CCCCC1 (centres undefined)	none (no result: MC4R antagonist, TAG inh, NTR1 ag, MC4R barr agon)
COc1cc(CN2CCN(Cc3c[nH]c4ccccc34)CC2CCO)cc(OC)c1 (centres undefined)	none
O=C(Nc1ccc(Cl)c(Cl)c1)N[C@@H]1CC[C@@H](CCn2cc(C3CCCCC3)nn2)O[C@@H]1CO	none (no result: MC4R antagonist, TAG inh, NTR1 ag, MC4R barr agon)
Cc1cccc(NC(=O)c2nc[nH]c2C(=O)NCCN(CCNC(=O)c2[nH]cnc2C(=O)Nc2cccc(C)c2)CCNC(=O)c2[nH]cnc2C(=O)Nc2cccc(C)c2)c1	none (no result: TAG inh)
Cc1c(C)c2ccc(OCC(=O)NCCc3c[nH]c4ccccc34)cc2oc1=O	none (no result: TAG inh, NTR1 ag)
Cc1cc(NC(=O)CSc2nnc(-c3c[nH]c4ccccc34)n2-c2ccc(Cl)cc2)no1	MC4R barr agon 12.5 (no result: TAG inh)
S=C(N/N=C/c1ccccc1Cl)Nc1ccccc1	none (no result: TAG inh)
Cc1cc(C)c2sc(NC(=O)c3ccc([N+](=O)[O-])o3)nc2c1	TAG inh 56.8
CN1CCN(c2ccc(NC(=O)c3ccc(-c4ccc(Cl)cc4)o3)cc2)CC1	aDG glyco up 5.5, MC4R barr agon 10.0
CCN(c1ccccc1)S(=O)(=O)c1ccc(OC)c(NC(=O)CNC)c1	none
O=C(CCCOc1ccc(Cl)cc1Cl)Nc1ncccn1	none
COc1cccc(CN(C)C(=O)c2cc(COc3ccc4ncccc4c3)on2)c1	aDG glyco up 12.8
OC(CNCCc1ccccc1)COc1ccc(OCC(O)CNCCc2ccccc2)cc1 (centres undefined)	none
COc1ccccc1NC(=O)c1cc2cc(Br)ccc2oc1=N	MC4R barr agon 8.3 (no result: TAG inh)
Cc1cc(NC(=O)c2ccc(COc3ccc(Cl)c(C)c3)o2)no1	MC4R barr agon 9.4 (no result: TAG inh)
Cc1ccc(Cn2c(SCC(=O)Nc3cc(C)on3)nc3ccccc3c2=O)cc1	MC4R barr agon 8.8
COc1ccccc1N1CCN(S(=O)(=O)CCNC(=O)C(C)Oc2ccccc2)CC1 (centres undefined)	none (no result: NTR1 ag)
CC(C)c1ccc2c(c1)C(c1cccs1)=NNC(c1ccncc1)=N2	none
Cc1ccc(Cc2c(-c3ccccc3)nc3c(Cl)cc(C(F)(F)F)cn23)cc1	none (no result: MC4R antagonist, TAG inh, NTR1 ag, MC4R barr agon)
COc1ccccc1N1CCN(CC(=O)Nc2cc(F)ccc2C)CC1	none
C[C@H]1COc2cc(N3CCC[C@H]3CO)ccc2S(=O)(=O)N1	none (no result: MC4R antagonist, TAG inh, NTR1 ag, MC4R barr agon)
COc1cccc(-c2cc(C(=O)Nc3cc(C)on3)no2)c1	MC4R barr agon 8.5 (no result: TAG inh)
COCCCn1c(SCCc2ccccc2)nc2cc(OC)c(OC)cc2c1=N	MC4R barr agon 9.4
O=C(N/N=C/c1ccc([N+](=O)[O-])o1)c1cc2ccccc2o1	aDG glyco up 3.6
Cc1cc(O)c(-c2cc(C(=O)NCCc3ccc(S(N)(=O)=O)cc3)[nH]n2)cc1C	none
COc1ccc(-c2nnc3sc(COc4ccc(C)cc4)nn23)cc1	MC4R antagonist 28.7
Cn1nc(C(C)(C)C)cc1C(=O)N1CCCCC1c1cc(C(=O)NCc2ccc(F)cc2)no1 (centres undefined)	none (no result: NTR1 ag)
CCNC1=C(Cl)C(=O)c2ccccc2C1=O	aDG glyco up 11.6, TAG inh 61.7
NC(Cc1ccc(Cl)cc1)c1csc(NC(=O)NCC2CCCCC2)n1 (centres undefined)	MC4R barr agon 8.5 (no result: NTR1 ag)
Cc1cc2oc(C(=O)Nc3ccc(S(N)(=O)=O)cc3)c(C)c2cc1Cl	MC4R barr agon 8.4

Source: PubChem BioAssay
